Measured values pooled from the literature.
Compare with care: the assays were run in different laboratories.
Target: Vascular endothelial growth factor receptor 2 (KDR, Homo sapiens, UniProt P35968)
Observed: enzyme activity
Action: inhibitor

SMILES	technique	tested at	remaining activity
CCN(CC)c1ccc(C2=NNC(=O)CC2C)cc1[N+](=O)[O-] (stereo not shown)	–	10 µM	99%
COc1cc(Cl)c(C(=O)N[C@@H](CN[C@H]2CC[C@@H](N)CC2)Cc2ccc(C#N)cc2)cc1-c1ccc(CN[C@H](C)c2ccc(C)cc2)o1	–	1 µM	82%
CC(C)(O)[C@H]1CC[C@H](Nc2ccc3ncc(-c4cccc(C(F)(F)F)c4)n3n2)CC1	–	1 µM	91.5%
CC(C)(C)c1nc(-c2cccc(NS(=O)(=O)c3c(F)cccc3F)c2F)c(-c2ccnc(N)n2)s1	radiometric	1 µM	82%
COc1ccc(NC(=O)c2c(Nc3ccccc3)sc(C#N)c2NC(=O)CNc2ccc([N+](=O)[O-])cc2)cc1	–	0.1 µM	86.1%
O=C(Nc1cnn(-c2csc(C(=O)NC3COC3)c2)c1)Nc1ccccc1Cl	–	5 µM	95.2%
CC(C)(C)c1nc2c(s1)c1nc(N)ncc1c1ccc(NS(=O)(=O)c3c(F)cccc3F)c(F)c12	radiometric	1 µM	95%
COc1ccc(NC(=O)c2c(Nc3ccccc3)sc(C#N)c2NC(=O)CNc2ccc(Cl)cc2)cc1	–	100 µM	16.5%
CCCOc1ccc(OC)c(F)c1C(=O)c1ccc(C(=O)N[C@@H]2CNC[C@H]2NC(=O)c2ccc3[nH]ncc3c2)cc1	–	10 µM	74%
COc1ccc(C=NNC(=O)c2sc(Nc3ccccc3)c(C(=O)Nc3ccc(OC)cc3)c2NC(C)=O)cc1	–	0.1 µM	79.4%
Cc1[nH]c(/C=C2\C(=O)Nc3ccc(F)cc32)c(C)c1C(=O)N[C@H]1CCN(C(=O)N(C)C)C1	–	0.1 µM	10%
Cc1cnc(NC2CCOCC2)nc1-n1cnc(C(=O)NC(CN)c2cc(F)cc(Cl)c2)c1 (stereo not shown)	radiometric	1 µM	85%
O=C(Nc1cnn(-c2csc(C(=O)NC3COC3)c2)c1)Nc1c(F)cccc1Cl	–	5 µM	88.3%
